# Measured values reported in publication PMC6021137 (Clinical cancer research : an official journal of the …, 2013).
# “And” between values parts separate entries of the source, which are not always exact repeats. Equal entries are not always repeated.
# Tests used:
# [1] = system: CWR22Rv1 tumor xenografts (s.c.); assay: Subcutaneous CWR22Rv1 xenograft tumor growth; type: in vivo, SCID mice; details: for suppression of s.c. tumor growth at end of treatment: oral gavage
# CWR22Pc cells [2] = assay: Cell viability assay; type: cell-based; details: Homo sapiens, 72 h, read-out: GI50 (number of viable cells decreased by 50%)
# Stat5a/b dimerization = Stat5a/b dimerization by co-immunoprecipitation in PC-3 cells; type: cell-based, human; details: 2 h pre-treatment, 10 nM hPrl
# CWR22Rv1 cells [3] = assay: Caspase-3 activation assay; type: cell-based, human; details: 800 nM, 72 h
# PC-3 = assay: Cell viability assay; type: cell-based; details: Homo sapiens, PC-3, 72 h
# CWR22Pc cells [4] = assay: Cell cycle analysis; type: cell-based, human; details: CWR22Pc, 24, 48 and 72 h
# DU145 = assay: Cell viability assay; type: cell-based; details: Homo sapiens, DU-145, 72 h
# CWR22Rv1 cells [5] = assay: Cell viability assay; type: cell-based; details: Homo sapiens, CWR22Rv1, 72 h, read-out: GI50 (number of viable cells decreased by 50%)
# [6] = system: clinical prostate cancers ex vivo in organ explant cultures; assay: Ex vivo organ explant cultures of clinical PCs; type: cell-based, human
# [7] = system: CWR22Rv1 tumor xenografts (orthotopic); assay: Orthotopic CWR22Rv1 xenograft tumor growth; type: in vivo, SCID mice; details: oral gavage
# Summary of the method: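 Luciferase-tagged CWR22Rv1 cells were implanted orthotopically into the prostates of male CB-17 SCID mice. Mice received test compound at 10 or 30 mg/kg, or vehicle (0.1% Tween 80/0.5% methylcellulose), daily by oral gavage. […]. Growth suppression was assessed at end of treatment versus vehicle.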
# Stat5a [8] = molecular target: T1, Stat5a (Homo sapiens, UniProt O60674); assay: Stat5a phosphorylation, immunoprecipitation/immunoblotting, CWR22Rv1 cells; type: cell-based; details: read-out: IC50, inhibition of constitutive activation of Stat5a; exponentially growing CWR22Rv1 cells
# Stat5b [9] = molecular target: T2, Stat5b (Homo sapiens, UniProt O60674); assay: Stat5b phosphorylation, immunoprecipitation/immunoblotting, CWR22Rv1 cells; type: cell-based
# Stat5a [10] = molecular target: T1, Stat5a; assay: Stat5a phosphorylation, immunoprecipitation/immunoblotting, CWR22Pc cells; type: cell-based; details: read-out: IC50, inhibition of constitutive activation of Stat5a; exponentially growing CWR22Pc cells
# CWR22Pc xenograft tumors = assay: CWR22Pc xenograft tumor growth; type: in vivo
# Stat5b [11] = molecular target: T2, Stat5b; assay: Stat5b phosphorylation, immunoprecipitation/immunoblotting, CWR22Pc cells; type: cell-based
# [12] = system: normal prostate epithelial cells (RC165N); assay: Cell viability assay; type: cell-based; details: Homo sapiens, 72 h
# CWR22Pc cells [13] = assay: Caspase-3 activation assay; type: cell-based, human; details: 800 nM, 48 h
# [14] = system: Stat5a/b nuclear translocation; assay: Nuclear translocation of Stat5a/b, immunofluorescence in PC-3 cells; type: cell-based, human; details: 200 nM AZD1480 for 2 h, 10 nM hPrl 20 min
# [15] = tumors harvested at end of treatment
# T2 sequence (O60674 whole entry): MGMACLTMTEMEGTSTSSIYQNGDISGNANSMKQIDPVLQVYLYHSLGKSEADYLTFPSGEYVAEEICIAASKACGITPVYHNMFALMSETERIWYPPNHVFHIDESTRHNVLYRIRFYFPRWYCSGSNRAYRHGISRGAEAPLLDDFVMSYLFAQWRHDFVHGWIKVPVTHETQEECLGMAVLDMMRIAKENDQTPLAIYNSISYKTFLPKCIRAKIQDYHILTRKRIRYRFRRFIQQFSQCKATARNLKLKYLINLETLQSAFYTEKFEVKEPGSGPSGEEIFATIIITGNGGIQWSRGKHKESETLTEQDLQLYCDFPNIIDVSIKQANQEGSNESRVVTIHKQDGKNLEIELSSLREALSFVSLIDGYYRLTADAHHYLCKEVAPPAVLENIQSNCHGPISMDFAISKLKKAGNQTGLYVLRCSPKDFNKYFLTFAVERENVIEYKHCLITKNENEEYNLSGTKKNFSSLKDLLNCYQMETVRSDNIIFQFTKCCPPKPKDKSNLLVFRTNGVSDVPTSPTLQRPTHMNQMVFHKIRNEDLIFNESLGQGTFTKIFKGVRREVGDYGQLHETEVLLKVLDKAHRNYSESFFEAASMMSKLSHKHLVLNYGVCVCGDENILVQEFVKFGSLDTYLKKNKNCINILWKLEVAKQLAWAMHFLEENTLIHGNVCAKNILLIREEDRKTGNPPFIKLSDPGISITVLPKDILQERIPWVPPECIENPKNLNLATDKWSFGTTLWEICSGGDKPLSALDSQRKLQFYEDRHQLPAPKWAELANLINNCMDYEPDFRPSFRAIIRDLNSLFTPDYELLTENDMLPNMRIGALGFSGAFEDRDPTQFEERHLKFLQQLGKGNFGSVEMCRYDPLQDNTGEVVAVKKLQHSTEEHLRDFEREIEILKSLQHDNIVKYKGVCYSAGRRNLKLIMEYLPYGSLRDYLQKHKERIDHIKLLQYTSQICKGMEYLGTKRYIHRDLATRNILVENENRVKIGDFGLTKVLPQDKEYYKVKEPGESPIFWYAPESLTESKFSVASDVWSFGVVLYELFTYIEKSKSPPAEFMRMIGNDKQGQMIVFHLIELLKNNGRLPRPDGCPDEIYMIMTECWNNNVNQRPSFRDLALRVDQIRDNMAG
# T1 sequence (O60674 whole entry): as above
structure (smiles),measurement,setting,value
"Cc1cc(Nc2nc(N[C@@H](C)c3ncc(F)cn3)ncc2Cl)n[nH]1 [AZD1480, 5-Chloro-N(2)-[(1S)-1-(5-fluoropyrimidin-2-yl)ethyl]-N(4)-(5-methyl-1H-pyrazol-3-yl)pyrimidine-2,4-diamine]",suppression of s.c. tumor growth at end of treatment,[1]; 10 mg/kg daily,52%
same,suppression of s.c. tumor growth at end of treatment,[1]; 30 mg/kg daily,72%
same,Stat5a/b phosphorylation in s.c. xenograft tumor lysates,[1]; 2 h following 30 mg/kg,significant inhibition of Stat5a/b phosphorylation
same,decrease in nuclear Stat5a/b in tumor tissues relative to control (IHC),[1]; tumors harvested after 11 days of drug treatment,70%
same,GI50,CWR22Pc cells [2],0.482 µM
same,hPrl-induced Stat5a/b dimerization,Stat5a/b dimerization,potently inhibited
same,increase in caspase-3 activation,CWR22Rv1 cells [3],200%
same,GI50,PC-3,1.76 µM
same,"cell cycle distribution: G1, G2-M and dead cells (sub G1)",CWR22Pc cells [4],fraction of dead cells (sub G1) was increased at all time points
same,GI50,DU145,3.52 µM
same,GI50,CWR22Rv1 cells [5],0.438 µM
same,nuclear Stat5a/b levels in explants,"[6]; 9 responsive PCs, both AZD1480 treatment groups",significantly decreased
same,clinical PCs not responding (non-responders),[6]; 7 days culture,3 of the 12 and 3
same,clinical PCs responding by loss of viable epithelium (responders),[6]; 7 days culture,Nine of 12
same,concentration from which extensive loss of viable epithelium starts,"[6]; responders, 7 days culture",25 µM
same,suppression of orthotopic tumor growth,[7]; 10 mg/kg daily,6%
same,suppression of orthotopic tumor growth,[7]; 30 mg/kg daily,54%
same,IC50,Stat5a [8],0.016 µM
same,IC50,"Stat5b [9]; read-out: IC50 for Prl-induced Stat5b phosphorylation, serum-starved CWR22Rv1 cells, 10 nM hPrl",0.048 µM
same,IC50,"Stat5b [9]; read-out: IC50 for Stat5b phosphorylation (constitutive), exponentially growing CWR22Rv1 cells",0.065 µM
same,IC50,Stat5a [10],0.007 µM
same,inhibition of primary CWR22Pc tumor growth (TW 1),"CWR22Pc xenograft tumors; 30 mg/kg daily oral, 21 days from day 12",73%
same,emergence of CR CWR22Pc tumors (TW 2),"CWR22Pc xenograft tumors; 30 mg/kg daily oral, from day 13 after androgen deprivation",significantly blocked
same,growth of established CR CWR22Pc tumors (TW 3),"CWR22Pc xenograft tumors; 30 mg/kg daily oral, from day 23 after androgen deprivation",significantly blocked
same,overall survival of tumor-bearing mice,"CWR22Pc xenograft tumors; TWs 2 and 3, vs docetaxel-treated mice",better overall survival
same,"levels of full-length AR, AR splice variants and tissue PSA in tumor lysates","CWR22Pc xenograft tumors; immunoblotting, TWs 1, 2 and 3",did not affect
same,nuclear Stat5a/b levels in CWR22Pc tumors (IHC),CWR22Pc xenograft tumors; [15],decreased nuclear Stat5a/b levels in all TWs significantly
same,fraction of viable tumor cells in CWR22Pc tumors,"CWR22Pc xenograft tumors; tumors harvested at end of treatment, all TWs",reduced the fraction of viable tumor cells in all TWs
same,IC50,"Stat5b [11]; read-out: IC50 for Prl-induced Stat5b phosphorylation, serum-starved CWR22Pc cells, 10 nM hPrl",0.07 µM
same,IC50,"Stat5b [11]; read-out: IC50 for Stat5b phosphorylation (constitutive), exponentially growing CWR22Pc cells",0.065 µM
same,GI50,[12],2.08 µM
same,increase in caspase-3 activation,CWR22Pc cells [13],150%
same,ligand-induced nuclear translocation of Stat5a/b,[14],no ligand-induced nuclear immunostaining of Stat5a/b
"CC(O)(CS(=O)(=O)c1ccc(F)cc1)C(=O)Nc1ccc(C#N)c(C(F)(F)F)c1 (stereo not drawn) [bicalutamide, reference compound]",suppression of primary CWR22Pc tumor growth (TW 1),"CWR22Pc xenograft tumors; 50 mg/kg daily oral, 21 days from day 12",30%
same,nuclear Stat5a/b levels in CWR22Pc tumors (IHC),CWR22Pc xenograft tumors; [15],no effect
"CC(=O)O[C@@]12CO[C@@H]1C[C@H](O)[C@@]1(C)C(=O)[C@H](O)C3=C(C)[C@@H](OC(=O)[C@H](O)[C@@H](NC(=O)OC(C)(C)C)c4ccccc4)C[C@@](O)([C@@H](OC(=O)c4ccccc4)[C@H]21)C3(C)C [docetaxel, reference compound]",nuclear Stat5a/b levels in CWR22Pc tumors (IHC),CWR22Pc xenograft tumors; [15],no effect
